We go through three molecules from publication PMC12217349 (Scientific Reports, 2025).

Experiment [1] relates to bone marrow collagen fibrosis. Conditions: myelofibrosis patients treated for 9 months; cited from earlier work.
In experiment [2] the test system is myocardial infarction (MI) mouse model. Put plainly: Myocardial infarction. The conditions noted are these: MI mice; daily oral gavage 28 days; SNT-5382 14 mg/kg, losartan 15 mg/kg. Format: in vivo, Male C57BL/6J mice. In short, it runs like this:
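Male C57BL/6J mice, 10–11 weeks, were anaesthetised with ketamine 100 mg/kg and xylazine 10 mg/kg under ventilation. The left coronary artery was permanently ligated; shams had no occlusion. Mice with fractional shortening of 10–40% at 24 h were included. Daily oral gavage for 4 weeks: test compound 14 mg/kg (free base), losartan 15 mg/kg or water vehicle; blinded.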

Experiment [3] relates to LOXL2. The conditions noted are these: cited from earlier work.

For the molecule `NCc1cc(Oc2cccc(C(=O)N3C[C@@H](O)[C@H](F)C3)c2)nc(C(F)(F)F)c1` [GB2064], the “patients with reduced bone marrow collagen fibrosis grade” value in experiment [1] is 60%.

On to `CCCCc1nc(Cl)c(CO)n1Cc1ccc(-c2ccccc2-c2nn[nH]n2)cc1` [losartan, Losartan], for which the “hypertrophy: left ventricular end-systolic diameter (LVESD)” value in experiment [2] is “no significant effect”.

B1: simtuzumab: an allosteric LOXL2 selective antibody (antibody, chains of the INN, looked up, V domains shown)
VH: QVQLVQSGAEVKKPGASVKVSCKASGYAFTYYLIEWVRQAPGQGLEWIGVINPGSGGTNYNEKFKGRATITADKSTSTAYMELSSLRSEDTAVYFCARNWMNFDYWGQGTTVTVSS
VL: DIVMTQTPLSLSVTPGQPASISCRSSKSLLHSNGNTYLYWFLQKPGQSPQFLIYRMSNLASGVPDRFSGSGSGTDFTLKISRVEAEDVGVYYCMQHLEYPYTFGGGTKVEIK
B1: the “inhibition of LOXL2 enzymatic activity” value in experiment [3] is on record as “did not inhibit the enzymatic activity of LOXL2”.
